Source: ChEMBL document CHEMBL4270555, “Synthesis and biological evaluation of magnolol derivatives as melatonergic receptor agonists with potential use in depression” (Eur J Med Chem, 2018)
Calls of active or inactive are those of the source.

How the values were obtained:
[1] = Drug metabolism in Sprague-Dawley rat plasma assessed as (2S,3S,4S,5R,6S)-3,4,5-trihydroxy-6-(5-(1-hydroxyallyl)-5'-(2-hydroxypropyl)-2'-methoxybiphenyl-2-yloxy)tetrahydro-2H-pyran-2-carboxylic acid formation at 100 mg/kg, po by UPLC-IT-TOF-MS analysis; type: ADME, organism-based; conditions: in vivo
How it was run: (§1)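 Rats (n = 6) housed in metabolic cages received 100.0 mg/kg orally; controls received 0.5% CMC-Na. Plasma, urine and faeces were collected and analyzed by LC-IT-TOF-MS on a C18 column at 30 °C. Gradient 5–100% acetonitrile with 0.05% formic acid over 18 min at 0.2 mL/min; positive and negative ion MS/MS.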

[2] = Drug metabolism in Sprague-Dawley rat plasma assessed as 1-(2'-hydroxy-5'-(1-hydroxyallyl)-6-((2S,3R,4S,5S,6R)-3,4,5-trihydroxy-6-(hydroxymethyl)tetrahydro-2H-pyran-2-yloxy)biphenyl-3-yl)prop-2-en-1-one formation at 100 mg/kg, po by UPLC-IT-TOF-MS analysis; type: ADME, organism-based; conditions: in vivo; how it was run: as §1
[3] = target: Melatonin receptor type 1A (Homo sapiens, UniProt P48039); assay: Agonist activity at human MT1 receptor expressed in HEK293 cells after 24 hrs by Fluo-8 dye-based calcium assay; type: functional, cell-based
Sequence of Melatonin receptor type 1A (P48039 whole entry): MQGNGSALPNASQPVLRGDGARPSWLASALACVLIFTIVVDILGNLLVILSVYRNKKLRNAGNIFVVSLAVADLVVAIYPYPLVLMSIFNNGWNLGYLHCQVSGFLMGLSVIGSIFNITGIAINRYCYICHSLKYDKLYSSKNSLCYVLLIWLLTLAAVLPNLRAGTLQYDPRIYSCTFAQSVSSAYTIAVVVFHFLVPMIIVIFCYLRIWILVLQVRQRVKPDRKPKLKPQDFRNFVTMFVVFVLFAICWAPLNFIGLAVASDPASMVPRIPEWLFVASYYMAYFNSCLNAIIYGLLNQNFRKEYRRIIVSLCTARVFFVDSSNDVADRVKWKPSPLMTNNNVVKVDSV
How it was run: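 Fluo-8 calcium flux in HEK293 cells stably expressing human MT1 or MT2, grown in DMEM + 10% FBS at 37 °C, seeded 4×10^4/well and incubated 24 h. Compounds in DMSO/HBSS at several concentrations; fluorescence read at room temperature (ex 485, em 525 nm). Triplicate wells, three independent experiments; EC50 by nonlinear regression.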

[4] = Drug metabolism in Sprague-Dawley rat plasma assessed as 5,5'-bis(1-hydroxyallyl)biphenyl-2,2'-diol formation at 100 mg/kg, po by UPLC-IT-TOF-MS analysis; type: ADME, organism-based; conditions: in vivo
How it was run: (§2)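 Male/unspecified SD rats (n = 6) housed individually in metabolic cages, dosed orally at 100.0 mg/kg; controls given 0.5% CMC-Na orally. Plasma, urine and faeces collected. LC-IT-TOF-MS on C18 column at 30 °C, formic acid (0.05%) water/acetonitrile gradient 5–100% B over 18 min, 0.2 mL/min; positive and negative ion modes with automatic MS/MS.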

[5] = Drug metabolism in Sprague-Dawley rat urine assessed as 5,5'-diallyl-2'-hydroxybiphenyl-2-yl hydrogen sulfate formation at 100 mg/kg, po by UPLC-IT-TOF-MS analysis; type: ADME, organism-based; conditions: in vivo; how it was run: as §2
[6] = Drug metabolism in Sprague-Dawley rat plasma assessed as 5,5'-diallylbiphenyl-2,2'-diol formation at 100 mg/kg, po by UPLC-IT-TOF-MS analysis; type: ADME, organism-based; conditions: in vivo; how it was run: as §2
Mus musculus [7] = assay: Increase in ratio of 5-hydroxyindole-3-acetic acid to 5-hydroxytryptamine level in Kunming mouse hippocampus at 40 mg/kg, po treated for 7 days by HPLC-ECD analysis; type: functional, organism-based
How it was run: (§3)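 Male Kunming mice (18–20 g) given vehicle or 40 mg/kg for 7 days, then killed by cervical dislocation. Frontal cortex, hippocampus, striatum, hypothalamus and thalamus dissected on ice, homogenized in ice-cold 0.2 M perchloric acid with 0.1 mM EDTA, centrifuged 15,000 rpm, 20 min, 4 °C. Supernatant analysed by HPLC-ECD at +0.50 V; phosphate/octanesulfonate mobile phase pH 3.0 with 12% methanol. Levels in ng/g, mean ± SEM.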

Mus musculus [8] = assay: Increase in 5-hydroxyindole-3-acetic acid level in Kunming mouse frontal cortex at 40 mg/kg, po treated for 7 days by HPLC-ECD analysis; type: functional, organism-based; how it was run: as §3
[9] = Drug metabolism in Sprague-Dawley rat feces assessed as (2R,2'R,3S,3'S,4S,4'S,5R,5'R,6S,6'S)-6,6'-(5,5'-diallylbiphenyl-2,2'-diyl)bis(oxy)bis(2-(hydroxymethyl)tetrahydro-2H-pyran-3,4,5-triol) formation at 100 mg/kg, po by UPLC-IT-TOF-MS analysis; type: ADME, organism-based; conditions: in vivo; how it was run: as §1
Mus musculus [10] = assay: Increase in norepinephrine level in Kunming mouse striatum at 40 mg/kg, po treated for 7 days by HPLC-ECD analysis; type: functional, organism-based; how it was run: as §3
Mus musculus [11] = assay: Increase in ratio of 3,4-dihydroxyphenylacetic acid and 4-hydroxy-3-methoxyphenylacetic acid to dopamine level in Kunming mouse frontal cortex at 40 mg/kg, po treated for 7 days by HPLC-ECD analysis; type: functional, organism-based; how it was run: as §3
[12] = Drug metabolism in Sprague-Dawley rat plasma assessed as 5,5'-diallyl-2'-((2S,3R,4S,5S,6R)-3,4,5-trihydroxy-6-(hydroxymethyl)tetrahydro-2H-pyran-2-yloxy)biphenyl-2-yl hydrogen sulfate formation at 100 mg/kg, po by UPLC-IT-TOF-MS analysis; type: ADME, organism-based; conditions: in vivo; how it was run: as §2
[13] = Drug metabolism in Sprague-Dawley rat feces assessed as (2S,3R,4S,5S,6R)-2-(5'-allyl-2'-hydroxy-5-(1-hydroxyallyl)biphenyl-2-yloxy)-6-(hydroxymethyl)tetrahydro-2H-pyran-3,4,5-triol formation at 100 mg/kg, po by UPLC-IT-TOF-MS analysis; type: ADME, organism-based; conditions: in vivo; how it was run: as §1
[14] = Drug metabolism in Sprague-Dawley rat plasma assessed as 2'-hydroxy-5'-(1-hydroxyallyl)-5-propylbiphenyl-2-yl hydrogen sulfate formation at 100 mg/kg, po by UPLC-IT-TOF-MS analysis; type: ADME, organism-based; conditions: in vivo; how it was run: as §1
Mus musculus [15] = assay: Toxicity in Kunming mouse assessed as effect in spontaneous locomotor activity by measuring total distance travelled at 10 to 40 mg/kg, po by open field test; type: organism-based; conditions: in vivo
How it was run: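 Male Kunming mice, 18–20 g, group-housed at 22 ± 2 °C on 12 h light/dark, given oral doses of 10, 20 or 40 mg/kg before behavioural testing. Each animal placed in the centre of a black open-field box (24 × 24 × 40 cm) for 30 s adaptation, then explored freely for 6 min. Line crossings and distance recorded. Mean ± SEM, n = 10.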

[16] = Drug metabolism in Sprague-Dawley rat feces assessed as 5'-(1-hydroxyallyl)-5-propyl-2'-((2S,3R,4S,5S,6R)-3,4,5-trihydroxy-6-(hydroxymethyl)tetrahydro-2H-pyran-2-yloxy)biphenyl-2-yl hydrogen sulfate formation at 100 mg/kg, po by UPLC-IT-TOF-MS analysis; type: ADME, organism-based; conditions: in vivo; how it was run: as §1
[17] = Drug metabolism in Sprague-Dawley rat plasma assessed as (2S,3S,4S,5R,6S)-6-(5-acryloyl-2'-hydroxy-5'-(1-hydroxyallyl)biphenyl-2-yloxy)-3,4,5-trihydroxytetrahydro-2H-pyran-2-carboxylic acid formation at 100 mg/kg, po by UPLC-IT-TOF-MS analysis; type: ADME, organism-based; conditions: in vivo; how it was run: as §1
[18] = Drug level in Sprague-Dawley rat feces at 100 mg/kg, po by UPLC-IT-TOF-MS analysis; type: ADME, organism-based; conditions: in vivo; how it was run: as §1
[19] = Drug metabolism in Sprague-Dawley rat feces assessed as (2S,3S,4S,5R,6S)-3,4,5-trihydroxy-6-(5-(1-hydroxyallyl)-5'-(2-hydroxypropyl)-2'-methoxybiphenyl-2-yloxy)tetrahydro-2H-pyran-2-carboxylic acid formation at 100 mg/kg, po by UPLC-IT-TOF-MS analysis; type: ADME, organism-based; conditions: in vivo; how it was run: as §1
Mus musculus [20] = assay: Increase in 3,4-dihydroxyphenylacetic acid level in Kunming mouse hypothalamus at 40 mg/kg, po treated for 7 days by HPLC-ECD analysis; type: functional, organism-based; how it was run: as §3

C=CCc1ccc(O)c(-c2cc(CC=C)ccc2O[C@@H]2O[C@H](CO)[C@@H](O)[C@H](O)[C@H]2O)c1
Not Active: Drug uptake [18]
Non-Toxic: Activity (Mus musculus [15])
Metabolite_Detected: Drug metabolism [9] | Drug metabolism [16]
Metabolite_Notdetected: Drug metabolism [1] | Drug metabolism [2] | Drug metabolism [4] | Drug metabolism [5] | Drug metabolism [6] | Drug metabolism [12] | Drug metabolism [13] | Drug metabolism [14] | Drug metabolism [17] | Drug metabolism [19]
397 µM: EC50 [3]
active: Activity (Mus musculus [7]) | Activity (Mus musculus [8]) | Activity (Mus musculus [10]) | Activity (Mus musculus [11]) | Activity (Mus musculus [20])
